Activity calls are given as the source filed them. The calls are words filed in the database; no cut-off is given here.

Common to all, as to format: cell-based
One assay concerns the target T1, Toll-like receptor 7 (Homo sapiens, UniProt Q9NYK1).
T1 sequence (Q9NYK1 whole entry): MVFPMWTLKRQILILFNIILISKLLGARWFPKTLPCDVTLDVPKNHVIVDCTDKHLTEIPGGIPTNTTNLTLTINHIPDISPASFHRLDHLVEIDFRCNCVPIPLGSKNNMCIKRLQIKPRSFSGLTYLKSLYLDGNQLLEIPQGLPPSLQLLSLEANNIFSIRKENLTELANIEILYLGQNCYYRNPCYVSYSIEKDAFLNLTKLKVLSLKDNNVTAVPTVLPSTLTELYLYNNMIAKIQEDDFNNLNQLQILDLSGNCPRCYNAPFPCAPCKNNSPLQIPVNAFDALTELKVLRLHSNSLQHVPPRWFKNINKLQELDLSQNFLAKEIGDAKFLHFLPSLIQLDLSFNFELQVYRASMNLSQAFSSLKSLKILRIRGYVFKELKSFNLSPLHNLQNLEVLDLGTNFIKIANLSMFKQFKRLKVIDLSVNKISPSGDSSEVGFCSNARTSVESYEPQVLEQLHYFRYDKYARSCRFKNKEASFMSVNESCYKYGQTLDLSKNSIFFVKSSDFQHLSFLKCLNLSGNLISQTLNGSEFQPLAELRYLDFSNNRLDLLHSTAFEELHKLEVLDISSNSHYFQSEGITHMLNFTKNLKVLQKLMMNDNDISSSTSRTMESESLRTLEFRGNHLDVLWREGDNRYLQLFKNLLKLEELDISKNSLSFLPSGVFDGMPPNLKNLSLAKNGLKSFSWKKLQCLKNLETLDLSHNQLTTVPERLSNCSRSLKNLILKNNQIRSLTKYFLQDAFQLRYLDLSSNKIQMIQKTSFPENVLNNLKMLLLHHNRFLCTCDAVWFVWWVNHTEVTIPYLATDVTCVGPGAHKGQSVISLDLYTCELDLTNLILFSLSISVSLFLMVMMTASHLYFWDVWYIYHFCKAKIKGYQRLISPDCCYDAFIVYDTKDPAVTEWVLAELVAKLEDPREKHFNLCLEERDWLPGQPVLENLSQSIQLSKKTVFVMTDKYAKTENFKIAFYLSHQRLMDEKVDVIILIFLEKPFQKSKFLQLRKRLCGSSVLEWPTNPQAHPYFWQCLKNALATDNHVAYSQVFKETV
Kind of assay: Agonist activity at human TLR7 expressed in HEK293 cells co-expressing secreted alkaline phosphatase assessed as induction of NF-kappaB/AP-1 promoter activity by measuring increase in secreted alkaline phosphatase level by spectrophotometric method. Put shortly: (§1)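 HEK293 cells stably co-transfected with the relevant human TLR (2, 3, 4, 5, 7, 8 or 9) plus an NF-κB/AP-1-driven secreted alkaline phosphatase reporter, kept in selection medium. Cells at ~10⁵ cells/ml were exposed to graded concentrations of stimuli in 384-well format, liquid-handler assisted. Supernatant sAP was read at 620 nm with an alkaline phosphatase-specific chromogen.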

The next assay deals with T2, Toll-like receptor 8 (Homo sapiens, UniProt Q9NR97).
T2 sequence (Q9NR97 whole entry): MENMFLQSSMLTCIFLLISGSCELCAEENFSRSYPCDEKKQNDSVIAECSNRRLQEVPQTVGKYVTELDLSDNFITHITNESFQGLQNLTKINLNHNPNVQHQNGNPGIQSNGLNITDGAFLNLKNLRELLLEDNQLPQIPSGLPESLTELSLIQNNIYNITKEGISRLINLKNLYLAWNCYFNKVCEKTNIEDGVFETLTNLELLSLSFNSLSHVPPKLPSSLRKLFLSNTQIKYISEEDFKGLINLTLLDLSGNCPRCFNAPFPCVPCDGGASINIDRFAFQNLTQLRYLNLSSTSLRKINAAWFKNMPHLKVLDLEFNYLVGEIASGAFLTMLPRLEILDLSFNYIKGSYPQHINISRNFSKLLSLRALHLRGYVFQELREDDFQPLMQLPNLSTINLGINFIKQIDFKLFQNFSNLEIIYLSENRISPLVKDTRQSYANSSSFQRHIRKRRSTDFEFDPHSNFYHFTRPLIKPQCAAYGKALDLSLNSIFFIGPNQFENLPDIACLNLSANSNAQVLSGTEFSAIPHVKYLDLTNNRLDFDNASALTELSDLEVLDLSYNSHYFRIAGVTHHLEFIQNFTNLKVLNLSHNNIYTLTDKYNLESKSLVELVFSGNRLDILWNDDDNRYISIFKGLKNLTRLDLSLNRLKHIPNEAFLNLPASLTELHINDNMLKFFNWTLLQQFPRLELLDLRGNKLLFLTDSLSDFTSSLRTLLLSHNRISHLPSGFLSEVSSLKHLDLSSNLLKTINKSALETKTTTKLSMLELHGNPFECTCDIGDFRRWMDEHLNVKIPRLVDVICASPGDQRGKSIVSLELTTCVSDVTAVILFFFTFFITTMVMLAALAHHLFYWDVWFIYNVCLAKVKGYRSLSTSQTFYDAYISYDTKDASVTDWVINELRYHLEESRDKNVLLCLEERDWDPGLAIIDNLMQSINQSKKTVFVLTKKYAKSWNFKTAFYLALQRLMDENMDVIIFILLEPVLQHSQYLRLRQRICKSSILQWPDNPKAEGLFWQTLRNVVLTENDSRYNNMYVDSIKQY
Put plainly: Agonist activity at human TLR8 expressed in HEK293 cells co-expressing secreted alkaline phosphatase assessed as induction of NF-kappaB/AP-1 promoter activity by measuring increase in secreted alkaline phosphatase level by spectrophotometric method. The essentials:
as §1

The target of assay [1] is Toll-like receptor 2 (Homo sapiens) (UniProt O60603). Put plainly: Activity at human TLR2 expressed in HEK293 cells co-expressing secreted alkaline phosphatase assessed as induction of NF-kappaB/AP-1 promoter activity by measuring increase in secreted alkaline phosphatase level by spectrophotometric method. Put shortly:
as §1

Assay [2] addresses Toll-like receptor 3 (Homo sapiens) (UniProt O15455). Put plainly: Activity at human TLR3 expressed in HEK293 cells co-expressing secreted alkaline phosphatase assessed as induction of NF-kappaB/AP-1 promoter activity by measuring increase in secreted alkaline phosphatase level by spectrophotometric method. Put shortly: as §1
Assay [3] addresses Toll-like receptor 4 (Homo sapiens) (UniProt O00206). Kind of assay: Activity at human TLR4 expressed in HEK293 cells co-expressing secreted alkaline phosphatase assessed as induction of NF-kappaB/AP-1 promoter activity by measuring increase in secreted alkaline phosphatase level by spectrophotometric method. Put shortly: as §1
Assay [4] has as its target Toll-like receptor 5 (Homo sapiens) (UniProt O60602). Put plainly: Activity at human TLR5 expressed in HEK293 cells co-expressing secreted alkaline phosphatase assessed as induction of NF-kappaB/AP-1 promoter activity by measuring increase in secreted alkaline phosphatase level by spectrophotometric method. The essentials: as §1

Toll-like receptor 5 (Homo sapiens), sequence (O60602 whole entry): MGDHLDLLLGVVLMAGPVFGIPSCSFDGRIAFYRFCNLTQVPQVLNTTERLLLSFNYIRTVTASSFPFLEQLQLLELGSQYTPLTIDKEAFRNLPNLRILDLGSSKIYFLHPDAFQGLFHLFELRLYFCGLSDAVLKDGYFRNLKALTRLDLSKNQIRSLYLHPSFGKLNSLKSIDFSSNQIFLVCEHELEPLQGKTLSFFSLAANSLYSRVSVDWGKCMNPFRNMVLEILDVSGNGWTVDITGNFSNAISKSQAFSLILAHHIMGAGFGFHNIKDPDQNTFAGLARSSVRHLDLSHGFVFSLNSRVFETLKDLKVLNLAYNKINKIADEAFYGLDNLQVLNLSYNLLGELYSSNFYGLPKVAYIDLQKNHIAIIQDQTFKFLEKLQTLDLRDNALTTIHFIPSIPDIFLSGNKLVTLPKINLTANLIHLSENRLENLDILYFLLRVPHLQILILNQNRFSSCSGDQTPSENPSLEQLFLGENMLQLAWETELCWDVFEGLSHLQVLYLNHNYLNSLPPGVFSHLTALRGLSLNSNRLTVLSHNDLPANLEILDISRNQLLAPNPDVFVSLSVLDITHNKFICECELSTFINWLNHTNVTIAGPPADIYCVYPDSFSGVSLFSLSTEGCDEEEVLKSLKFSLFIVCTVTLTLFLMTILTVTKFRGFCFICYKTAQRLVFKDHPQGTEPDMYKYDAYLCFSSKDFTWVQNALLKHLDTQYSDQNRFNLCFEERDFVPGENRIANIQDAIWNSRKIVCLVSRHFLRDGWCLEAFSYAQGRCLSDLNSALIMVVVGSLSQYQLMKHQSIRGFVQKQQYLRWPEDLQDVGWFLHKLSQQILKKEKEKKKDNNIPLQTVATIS
Toll-like receptor 2 (Homo sapiens), sequence (O60603 whole entry): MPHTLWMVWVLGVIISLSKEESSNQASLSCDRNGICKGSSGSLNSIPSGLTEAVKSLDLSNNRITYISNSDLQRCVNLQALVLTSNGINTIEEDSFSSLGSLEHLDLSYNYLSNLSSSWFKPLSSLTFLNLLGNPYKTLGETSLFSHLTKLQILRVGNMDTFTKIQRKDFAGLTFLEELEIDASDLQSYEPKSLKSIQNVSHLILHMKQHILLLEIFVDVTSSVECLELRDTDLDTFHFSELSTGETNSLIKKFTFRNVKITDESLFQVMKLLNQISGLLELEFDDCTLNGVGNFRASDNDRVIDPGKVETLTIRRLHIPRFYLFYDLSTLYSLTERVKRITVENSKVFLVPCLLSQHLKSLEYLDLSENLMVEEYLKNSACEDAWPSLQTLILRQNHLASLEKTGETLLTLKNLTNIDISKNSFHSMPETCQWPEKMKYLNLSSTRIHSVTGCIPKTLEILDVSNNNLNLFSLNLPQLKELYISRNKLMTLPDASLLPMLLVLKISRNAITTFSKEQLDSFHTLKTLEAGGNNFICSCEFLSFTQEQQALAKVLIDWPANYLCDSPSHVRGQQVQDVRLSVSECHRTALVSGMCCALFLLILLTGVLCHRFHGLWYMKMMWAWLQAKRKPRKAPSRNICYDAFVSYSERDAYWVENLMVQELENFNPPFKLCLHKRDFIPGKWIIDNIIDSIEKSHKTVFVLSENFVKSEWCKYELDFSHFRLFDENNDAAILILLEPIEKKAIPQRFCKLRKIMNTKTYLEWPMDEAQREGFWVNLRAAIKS
Toll-like receptor 3 (Homo sapiens), sequence (O15455 whole entry): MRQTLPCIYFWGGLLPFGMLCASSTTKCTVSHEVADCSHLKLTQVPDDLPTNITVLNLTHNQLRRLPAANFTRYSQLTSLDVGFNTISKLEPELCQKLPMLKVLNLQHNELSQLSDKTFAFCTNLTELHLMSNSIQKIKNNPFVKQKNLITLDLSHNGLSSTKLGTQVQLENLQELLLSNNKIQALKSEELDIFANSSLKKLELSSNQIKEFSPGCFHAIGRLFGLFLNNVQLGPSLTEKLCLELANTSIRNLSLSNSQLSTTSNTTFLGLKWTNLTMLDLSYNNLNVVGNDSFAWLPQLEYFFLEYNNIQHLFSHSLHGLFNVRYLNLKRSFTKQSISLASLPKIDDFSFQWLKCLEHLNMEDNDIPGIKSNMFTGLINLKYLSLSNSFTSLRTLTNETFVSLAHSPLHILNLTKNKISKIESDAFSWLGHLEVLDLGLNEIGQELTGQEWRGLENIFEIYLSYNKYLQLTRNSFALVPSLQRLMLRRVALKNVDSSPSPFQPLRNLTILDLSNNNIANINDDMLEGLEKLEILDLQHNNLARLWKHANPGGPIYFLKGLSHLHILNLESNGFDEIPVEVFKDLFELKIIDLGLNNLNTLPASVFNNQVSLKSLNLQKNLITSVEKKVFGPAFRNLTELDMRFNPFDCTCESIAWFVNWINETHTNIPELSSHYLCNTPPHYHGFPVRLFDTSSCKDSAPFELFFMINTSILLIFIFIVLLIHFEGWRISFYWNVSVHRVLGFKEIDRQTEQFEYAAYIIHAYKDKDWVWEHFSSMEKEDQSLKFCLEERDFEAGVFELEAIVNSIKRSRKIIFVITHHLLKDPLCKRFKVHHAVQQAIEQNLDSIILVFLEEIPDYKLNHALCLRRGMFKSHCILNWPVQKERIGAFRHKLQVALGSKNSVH
Toll-like receptor 4 (Homo sapiens), sequence (O00206 whole entry): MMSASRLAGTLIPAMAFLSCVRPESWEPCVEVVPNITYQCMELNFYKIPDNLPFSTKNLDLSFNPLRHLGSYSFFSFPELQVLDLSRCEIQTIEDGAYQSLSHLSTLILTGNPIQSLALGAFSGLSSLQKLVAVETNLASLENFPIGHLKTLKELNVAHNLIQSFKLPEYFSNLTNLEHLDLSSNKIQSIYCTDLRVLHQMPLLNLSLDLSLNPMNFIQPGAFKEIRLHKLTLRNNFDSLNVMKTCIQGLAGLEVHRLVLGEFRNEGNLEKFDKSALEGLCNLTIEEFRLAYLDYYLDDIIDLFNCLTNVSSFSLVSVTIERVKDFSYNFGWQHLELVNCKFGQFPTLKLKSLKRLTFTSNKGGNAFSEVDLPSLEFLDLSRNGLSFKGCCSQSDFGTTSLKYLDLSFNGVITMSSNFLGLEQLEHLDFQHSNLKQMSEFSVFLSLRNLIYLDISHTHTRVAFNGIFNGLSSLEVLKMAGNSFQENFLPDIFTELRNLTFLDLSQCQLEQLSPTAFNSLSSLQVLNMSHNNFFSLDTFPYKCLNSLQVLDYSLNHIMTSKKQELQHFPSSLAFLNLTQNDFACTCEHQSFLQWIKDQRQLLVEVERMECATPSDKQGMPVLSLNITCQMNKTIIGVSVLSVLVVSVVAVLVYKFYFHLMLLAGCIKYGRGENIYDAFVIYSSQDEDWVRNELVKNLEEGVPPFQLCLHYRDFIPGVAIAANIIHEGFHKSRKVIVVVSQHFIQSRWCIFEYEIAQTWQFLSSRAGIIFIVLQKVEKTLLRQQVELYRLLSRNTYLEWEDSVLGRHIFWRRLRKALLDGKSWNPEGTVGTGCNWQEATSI

As usually defined, the EC50 is the concentration needed to bring the measured effect to its halfway point. For `CCCCNc1nc(N)nc(C)c1CCCc1ccccc1`, the EC50 at Toll-like receptor 7 was found to be 194 nM; on Toll-like receptor 8, 749 nM. Also, the outcome in assay [1], in assay [2], in assay [3] and in assay [4] was inactive.
As to `CCCCNc1nc(N)nc(C)c1C`, the values for the EC50 at Toll-like receptor 7 and at Toll-like receptor 8 were 3400 nM and 3280 nM, respectively. Also, the result in assay [1], in assay [2], in assay [3] and in assay [4] was inactive.
For the compound `CCCCNc1nc(N)nc(C)c1CCCn1c(C)nc2ccccc21`, the EC50 stood at 379 nM at Toll-like receptor 7 and 366 nM at Toll-like receptor 8. The outcome in assay [1], in assay [2], in assay [3] and in assay [4] was inactive.
On to `CCCCNc1nc(N)nc(C)c1CCCN1CCSCC1`, for which the EC50 is 714 nM at Toll-like receptor 7 and 167 nM at Toll-like receptor 8. Also, the result in assay [1], in assay [2], in assay [3] and in assay [4] was inactive.
For the compound `CCCCNc1nc(N)nc(C)c1CCCN1CCCC1`, the EC50 was 562 nM at Toll-like receptor 7 and 110 nM on Toll-like receptor 8. Also, the result in assay [1], in assay [2], in assay [3] and in assay [4] was inactive.
Consider `CCCCNc1nc(N)nc(C)c1CCc1ccccc1`, for which the results for the EC50 on Toll-like receptor 7 and at Toll-like receptor 8 were 2820 nM and 1190 nM, respectively. In addition, the outcome in assay [1], in assay [2], in assay [3] and in assay [4] was inactive.
On to `CCCCNc1nc(N)nc(C)c1CCCN(C)C`, for which the EC50 on Toll-like receptor 7 is 958 nM; on Toll-like receptor 8 it was 126 nM. In addition, the result in assay [1], in assay [2], in assay [3] and in assay [4] was inactive.
Take `CCCCNc1nc(N)nc(C)c1CCCn1cncn1`: the values for the EC50 at Toll-like receptor 7 and at Toll-like receptor 8 were 1160 nM and 1050 nM, respectively. Besides, the result in assay [1], in assay [2], in assay [3] and in assay [4] was inactive.
Regarding `CCCCNc1nc(N)nc(C)c1CC`, the EC50 worked out at 1270 nM on Toll-like receptor 7 and 1660 nM at Toll-like receptor 8. Also, the result in assay [1], in assay [2], in assay [3] and in assay [4] was inactive.
As for `CCCCNc1nc(N)nc(C)c1CCCN(C)CCOC`, the EC50 on Toll-like receptor 7 worked out at 1240 nM; at Toll-like receptor 8, 203 nM. Besides, the result in assay [1], in assay [2], in assay [3] and in assay [4] was inactive.
As to `CCCCNc1nc(N)nc(C)c1CCCN1CCCCC1`, the results for the EC50 at Toll-like receptor 7 and on Toll-like receptor 8 were 710 nM and 133 nM, respectively. For the same compound, the result in assay [1], in assay [2], in assay [3] and in assay [4] was inactive.
On to `CCCCNc1nc(N)nc(C)c1CCCCO`, for which the concentration giving a half-maximal response (EC50) is 1020 nM at Toll-like receptor 7 and 1310 nM on Toll-like receptor 8. Further, the outcome in assay [1], in assay [2], in assay [3] and in assay [4] was inactive.
With `CCCCNc1nc(N)nc(C)c1CCCn1ccc2ccccc21`, the 50% effective concentration (EC50) is 140 nM at Toll-like receptor 7 and 1100 nM at Toll-like receptor 8. Moreover, the result in assay [1], in assay [2], in assay [3] and in assay [4] was inactive.
In the case of `CCCCNc1nc(N)nc(C)c1CCC(C)(C)O`, the EC50 came to 3260 nM at Toll-like receptor 7 and 3140 nM at Toll-like receptor 8. The outcome in assay [1], in assay [2], in assay [3] and in assay [4] was inactive.
For `CCCCNc1nc(N)nc(C)c1CCCN1C(=O)c2ccccc2C1=O`, the results for the EC50 on Toll-like receptor 7 and on Toll-like receptor 8 were 1290 nM and 453 nM, respectively. In addition, the result in assay [1], in assay [2], in assay [3] and in assay [4] was inactive.
`CCCCNc1nc(N)nc(C)c1CCCN1Cc2ccccc2C1`: the EC50 was found to be 375 nM at Toll-like receptor 7 and 29 nM on Toll-like receptor 8. For the same compound, the outcome in assay [1], in assay [2], in assay [3] and in assay [4] was inactive.
For `CCCCNc1nc(N)nc(C)c1CCCN1CCCCCC1`, the concentration giving a half-maximal response (EC50) was found to be 730 nM on Toll-like receptor 7 and 178 nM on Toll-like receptor 8. Further, the outcome in assay [1], in assay [2], in assay [3] and in assay [4] was inactive.
